Data set [1] in a line: T1/2 in mouse liver microsome assays. It is filed as in vitro ADME. To be noted: liver microsomes. An outline of the steps:
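Test compound incubated with mouse liver microsomes at 37 °C. The amount of unmodified compound remaining was measured after 30 min as a single-point stability read. T1/2 (min) was calculated from these incubations. Dextromethorphan served as the positive control.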

In a further data set the test system is tau. To be noted: cited from earlier work.
For data set [2] the following is noted: mouse liver microsome assays; cited from earlier work.
Data set [3] can be described thus: mouse liver microsome stability, compound remaining after 30 minutes. It is filed as in vitro ADME. The following applies: unmodified compound remaining after incubation with mouse liver microsomes for 30 minutes at 37 °C.
The nature of another data set: solubility. The following applies: excluded from further study. It is filed as physicochemical.
A further data set has as its system HeLaC3 cells. Description: total tau. It is filed as cell-based. To be noted: 24 h, Western blot. In general terms: In western blotting, separated proteins are transferred to a membrane and probed.

Where two headings read alike, the source gives them in different places.

Usually half-life stands for the time in which the quantity being followed falls by half. Compound `CCn1c(=O)/c(=C2\Sc3cccc(Cl)c3N2C)s/c1=C\c1ccccn1` [Compound 5] showed a half-life in data set [1] of roughly 20 min. On the same count and under the same terms, next, `CCn1c(=O)/c(=C2\Sc3cc(Cl)ccc3N2C)s/c1=C\c1ccncc1` [Compound 16]: roughly 20 min. As to YM-01, the “concentration promoting tau degradation” value in the data set on tau is ~ 1 μM.

Take `CCn1c(=O)/c(=C2\Sc3ccc(Cl)cc3N2C)s/c1=C\c1ccccn1` [Compound 6]: the half-life in data set [1] was roughly 20 min. Turning to `CCn1c(=O)/c(=C2\Sc3ccccc3N2C)s/c1=C\c1ccccn1` [YM-08], the half-life result in data set [2] was “less than three minutes”. Moreover, the “Percentage at T30min” value in data set [3] is recorded as “below the limit of detection”.

Take `CCn1c(=O)/c(=C2\Sc3cccc(Cl)c3N2C)s/c1=C\c1ccncc1` [Compound 14]: in “solubility”, the solubility result is given as “poor solubility”. For `CCn1c(=O)/c(=C2\Sc3ccc(Cl)cc3N2C)s/c1=C\c1ccncc1` [Compound 15], the “cellular stress (levels of Hsp72 and Hsp90)” value with HeLaC3 cells was “did not activate cellular stress”. `CCn1c(=O)/c(=C2\Sc3c(Cl)cccc3N2C)s/c1=C\c1ccncc1` [Compound 17]: the solubility result in “solubility” is reported as “poor solubility”.

The record behind these values is article PMC8805511 (Bioorganic & medicinal chemistry letters, 2021).
